According to ChEMBL document CHEMBL1123885, “Analogues of 3-ethyl-3-(4-pyridyl)piperidine-2,6-dione as selective inhibitors of aromatase: derivatives with variable 1-alkyl and 3-alkyl substituents” (J Med Chem, 1987):
pIC50: −log10 of the molar value.

Columns and labels:
[1] = Partition coefficient (logP); type: physicochemical; conditions: octanol/water
[2] = molecular target: T1, Cholesterol side-chain cleavage enzyme, mitochondrial (Bos taurus, UniProt P00189); assay: Inhibition of bovine desmolase, cytochrome P450 11A1; NI = No Inhibition at maximum concentration tested
T1 sequence (P00189 whole entry): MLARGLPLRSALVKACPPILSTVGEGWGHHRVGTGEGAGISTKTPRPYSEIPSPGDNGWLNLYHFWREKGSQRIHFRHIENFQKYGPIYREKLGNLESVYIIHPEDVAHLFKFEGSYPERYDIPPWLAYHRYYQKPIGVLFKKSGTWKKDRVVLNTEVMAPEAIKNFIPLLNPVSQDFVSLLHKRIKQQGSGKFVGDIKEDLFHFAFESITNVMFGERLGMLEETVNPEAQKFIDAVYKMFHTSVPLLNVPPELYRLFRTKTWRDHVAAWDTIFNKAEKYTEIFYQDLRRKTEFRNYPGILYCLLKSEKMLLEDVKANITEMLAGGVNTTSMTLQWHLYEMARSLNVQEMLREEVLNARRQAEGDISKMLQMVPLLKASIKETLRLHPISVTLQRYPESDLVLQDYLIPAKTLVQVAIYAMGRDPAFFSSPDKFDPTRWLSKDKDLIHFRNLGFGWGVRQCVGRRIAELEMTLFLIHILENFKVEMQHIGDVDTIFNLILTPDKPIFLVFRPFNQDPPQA
Procedure, shortened: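 Bovine adrenal cortex mitochondrial fraction as side-chain cleavage enzyme. […] Released [14C]isocaproic acid passes through alumina, which retains the steroid; eluate radioactivity is counted. Compound tested at 5, 10, 20 and 50 μg/mL. IC50 is the concentration that halves control activity, extrapolated when above the top concentration. "None" means no inhibition at the maximum tested.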

Aromatase = molecular target: T2, Aromatase (Homo sapiens, UniProt P11511)
T2 sequence (P11511 whole entry): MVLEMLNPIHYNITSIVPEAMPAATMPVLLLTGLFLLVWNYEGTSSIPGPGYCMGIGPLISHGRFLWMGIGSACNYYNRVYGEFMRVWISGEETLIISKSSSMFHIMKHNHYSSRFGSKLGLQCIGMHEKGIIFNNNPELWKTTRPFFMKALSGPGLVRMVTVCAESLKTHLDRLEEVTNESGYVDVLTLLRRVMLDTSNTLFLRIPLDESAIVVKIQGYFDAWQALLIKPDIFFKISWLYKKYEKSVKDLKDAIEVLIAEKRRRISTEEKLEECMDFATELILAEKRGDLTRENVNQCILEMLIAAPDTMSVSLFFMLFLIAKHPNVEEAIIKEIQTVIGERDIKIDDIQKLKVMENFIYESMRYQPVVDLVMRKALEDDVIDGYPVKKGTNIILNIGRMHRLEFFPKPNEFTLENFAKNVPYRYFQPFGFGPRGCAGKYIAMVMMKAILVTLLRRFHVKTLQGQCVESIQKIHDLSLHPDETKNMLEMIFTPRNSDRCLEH

SMILES | logP [1] | IC50 [2] | pIC50 (Aromatase)
CCCCN1C(=O)CCC(CC)(c2ccncc2)C1=O (stereo not given) | 2.76 | No inhibition | –
CCCCCCN1C(=O)CCC(CC)(c2ccncc2)C1=O (stereo not given) | – | No inhibition | –
CCN1C(=O)CCC(CC)(c2ccncc2)C1=O (stereo not given) | 1.64 | No inhibition | –
CCCCC1(c2ccncc2)CCC(=O)NC1=O (stereo not given) | – | No inhibition | –
CCCN1C(=O)CCC(CC)(c2ccncc2)C1=O (stereo not given) | 2.18 | No inhibition | –
CCCCCCCC1(c2ccncc2)CCC(=O)NC1=O (stereo not given) | – | – | 5.49
CCCC1(c2ccncc2)CCC(=O)NC1=O (stereo not given) | 1.13 | No inhibition | –
CCCCCCC1(c2ccncc2)CCC(=O)NC1=O (stereo not given) | 2.94 | No inhibition | 5.44
CCC1(c2ccncc2)CCC(=O)N(C)C1=O (stereo not given) | – | No inhibition | –
CCC1(c2ccncc2)CCC(=O)NC1=O (stereo not given) [ROGLETIMIDE] | 0.58 | – | –
CCCCCC1(c2ccncc2)CCC(=O)NC1=O (stereo not given) | 2.26 | No inhibition | 5.60
CC1(c2ccncc2)CCC(=O)NC1=O (stereo not given) | – | No inhibition | –
